Measured values of several laboratories.
Protocols differ between the studies behind these lines.
Target: Vascular endothelial growth factor receptor 2 (KDR, Homo sapiens, UniProt P35968)

| SMILES | test | conditions | endpoint | result |
| --- | --- | --- | --- | --- |
| COc1ccc(NC(=O)c2c(Nc3ccccc3)sc(C#N)c2NC(=O)CNc2ccc(Cl)cc2)cc1 | enzyme activity, inhibitor | 10 nM | remaining activity | 98% |
| CCC(=N\O)/C(C)=C/c1ccc(F)cc1 | cell-free assay, competition with immobilised ligand | 1 µM | remaining binding | 81% |
| COc1ccc(NC(=O)c2c(Nc3ccccc3)sc(C(=O)NN=Cc3ccc(Cl)cc3)c2NC(C)=O)cc1 | enzyme activity, inhibitor | 100 µM | remaining activity | 60.6% |
| CCOc1cc(-c2nncn2C)ccc1Nc1ncc2cc(C)nc(NCC(C)(C)C)c2n1 | enzyme activity, inhibitor, FRET | 1 µM | inhibition | < 15% |
| CS(=O)(=O)Nc1cccc(-c2csc(NC(=O)CSc3nc4nccnc4c(=O)n3CCc3ccccc3)n2)c1 | enzyme activity, inhibitor | 10 µM | inhibition | 0% |
| COc1cc2ncnc(Nc3ccc(Oc4ccccc4)cc3C)c2cc1OC | enzyme activity, inhibitor | 1 µM | inhibition | 14% |
| c1nc2c(Nc3ccc4c(c3)OCCO4)nc(Nc3ccc4c(c3)OCCO4)nc2[nH]1 | enzyme activity, inhibitor | 10 µM | activity vs control | 11% |
| COc1ccc(COc2ccc(Cc3cnc(N)nc3N)cc2OC)cc1 | cell-free assay | 0.5 µM | remaining signal | 109% |
| CN(C)C1CCN(CC#Cc2nn(C3CCCC3)c3nc(NCc4ccccc4)ncc23)C1 (stereo not drawn) | enzyme activity, inhibitor, FRET | 10 µM | inhibition | 56% |
| O=C1NC(=O)c2cc(Nc3ccc(F)cc3)c(Nc3ccc(F)cc3)cc21 | cell-free assay | 0.5 µM | remaining signal | 97.9% |
| COc1ccc(NC(=O)c2c(Nc3ccccc3)sc(C#N)c2NC(=O)CNc2ccc([N+](=O)[O-])cc2)cc1 | enzyme activity, inhibitor | 10 µM | remaining activity | 71.8% |
| FC(F)(F)c1ccc2c(c1)nc(-c1cccnc1)n2C1CC1 | cell-free assay, competition with immobilised ligand | 1 µM | remaining binding | 100% |
| COc1ccc(NC(=O)c2c(Nc3ccccc3)sc(C(=O)NN=Cc3cc(OC)c(OC)c(OC)c3)c2NC(C)=O)cc1 | enzyme activity, inhibitor | 10 µM | remaining activity | 71.1% |
| Cc1[nH]c(/C=C2\C(=O)Nc3ccc(F)cc32)c(C)c1C(=O)N[C@H]1CCN(C(=O)N(C)C)C1 | enzyme activity, inhibitor | 1 µM | remaining activity | 9% |
| O=C1Cc2c([nH]c3ccc(Br)cc23)-c2ccccc2N1 | cell-free assay | 0.5 µM | remaining signal | 98.1% |
| CC(C)c1ccc(NC(=O)c2cccs2)c(-c2nc3ccccc3[nH]c2=O)c1 | enzyme activity, inhibitor | 1 µM | activity vs control | 25% |
| C[C@H](c1cccc(C#N)c1)n1cc(Cl)cc(C(N)=O)c1=N | cell-free assay, competition with immobilised ligand | 1 µM | remaining binding | 88% |
| COc1cc2c(N3CCN(C(=O)Nc4ccc(OC(C)C)cc4)CC3)ncnc2cc1OCCCN1CCCCC1 | cell-free assay | 0.5 µM | remaining signal | 106% |
| COc1ccc(NC(=O)c2c(Nc3ccccc3)sc(C#N)c2NC(=O)CNc2ccc(Br)cc2)cc1 | enzyme activity, inhibitor | 1 µM | remaining activity | 51.3% |
| CC(=O)Nc1c(C(C)=O)c(=O)n(C)c2nc(-c3ccc(Cl)cc3Cl)c(-c3ccc(Cl)cc3)cc12 | cell-free assay, competition with immobilised ligand | 1 µM | remaining binding | 94% |
| COc1ccc(NC(=O)c2c(Nc3ccccc3)sc(C(=O)NN=Cc3ccc(OC)c(O)c3)c2NC(C)=O)cc1 | enzyme activity, inhibitor | 0.1 µM | remaining activity | 83.2% |
| Cn1nc(C(=O)NCc2ccc(C(=O)O)cc2)cc1-c1ccc2[nH]ccc2c1 | cell-free assay, competition with immobilised ligand | 0.1 µM | remaining binding | 85% |
| CSc1nc(C)c(-c2ccnc(Nc3ccc(N4CCOCC4)cc3)c2)[nH]1 | enzyme activity, inhibitor | 10 µM | inhibition | 95.1% |
| Oc1cccc(-c2nc(N3CCOCC3)c3oc4ncccc4c3n2)c1 | cell-free assay | 0.5 µM | remaining signal | 85.9% |
| CCCCN(CCCC)C(=O)CN1C[C@H](c2cc(OC)c3c(c2)OCO3)[C@@H](C(=O)O)[C@@H]1CC(C)(C)CCC | cell-free assay, competition with immobilised ligand | 1 µM | remaining binding | 88.7% |
| Nc1ncnc2occ(-c3ccc(NC(=O)Nc4cc(C(F)(F)F)ccc4F)cc3)c12 | cell-free assay | 20 µM | remaining signal | 0% |
| O=C(O)c1cc(-c2ccc(C3CCNCC3)cc2)c2ccc(-c3ccc(C(F)(F)F)cc3)cc2c1 | cell-free assay, competition with immobilised ligand | 1 µM | remaining binding | 100% |
| Cc1ccc(C(=O)Nc2ccc(CN3CCN(C)CC3)c(C(F)(F)F)c2)cc1C#Cc1cnc2cccnn12 | cell-free assay | 23.5 nM | remaining signal | 15% |
| CC/C(=N\NC(=O)NCc1cccc(O)c1)c1ccc(O)c(C)c1O | enzyme activity, inhibitor | 0.1 µM | inhibition | 2.7% |
| Cc1c[nH]c2nccc(Oc3c(F)cc(Nc4cc(Cl)nc(N)n4)cc3F)c12 | cell-free assay, competition with immobilised ligand | 0.1 µM | remaining binding | 81% |
